Experimental data published in ChEMBL document CHEMBL1127825, “Synthesis and in vitro evaluation of 9-anilino-3,6-diaminoacridines active against a multidrug-resistant strain of the malaria parasite Plasmodium falciparum” (J Med Chem, 1994).
Values after ≈ are worked out from the molar mass of the structure shown.

Key:
[1] = test system: Plasmodium falciparum; assay: Inhibitory concentration against Plasmodium falciparum D6 infected erythrocytes; type: functional, organism-based
[2] = test system: Plasmodium falciparum; assay: Inhibitory concentration against Plasmodium falciparum W2 infected erythrocytes; type: functional, organism-based
[3] = test system: Plasmodium falciparum; assay: Minimum inhibitory concentration (IC90) against Plasmodium falciparum K1 infected erythrocytes
[4] = test system: Plasmodium falciparum; assay: (§1) Inhibitory concentration against Plasmodium falciparum K1 infected erythrocytes; type: functional
[5] = test system: Plasmodium falciparum; assay: Minimum inhibitory concentration (IC90) against Plasmodium falciparum K1 infected erythrocytes; remark: listed apart in the source
[6] = test system: Jurkat; assay: Concentration required to reduce growth of human jurkat leukemia cells to 50% of control cultures, determined using a 72 hr continuous exposure; type: functional, cell-based
Procedure, shortened: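 Human Jurkat leukemia cells given continuous drug exposure for 72 h, then counted on a hemocytometer. IC50 is the concentration that cuts cell growth to 50% of untreated controls. Values are means of at least two independent determinations, with variation typically ±15%.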

[7] = test system: Plasmodium falciparum; assay: as §1; type: functional, organism-based
Procedure, shortened: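 Chloroquine- and pyrimethamine-resistant K1 strain in infected erythrocyte suspensions (0.5% initial parasitemia), exposed to drug for 24 h at 37 °C. Read-out: [3H]hypoxanthine incorporation into parasites. IC50 in μM is the concentration that reduces incorporation to 50% of untreated controls.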

[8] = test system: Plasmodium falciparum; assay: Inhibitory concentration IC50 against Plasmodium falciparum K1 by [3H]hypoxanthine uptake over 24 hr; type: functional, organism-based
Procedure, shortened: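 K1 strain of P. falciparum (chloroquine- and pyrimethamine-resistant) in infected erythrocyte suspensions at 0.5% initial parasitemia, exposed to drug for 24 h at 37 °C. Read-out is [3H]hypoxanthine incorporation into parasites. IC50 is the concentration giving 50% inhibition relative to untreated controls.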

[9] = target: T1, DNA topoisomerase 2 (Plasmodium falciparum K1) (UniProt P41001); assay: Minimum inhibitory concentration required to completely inhibit topoisomerase II activity from Plasmodium falciparum was determined using P4 DNA […] assay
T1 sequence (whole entry): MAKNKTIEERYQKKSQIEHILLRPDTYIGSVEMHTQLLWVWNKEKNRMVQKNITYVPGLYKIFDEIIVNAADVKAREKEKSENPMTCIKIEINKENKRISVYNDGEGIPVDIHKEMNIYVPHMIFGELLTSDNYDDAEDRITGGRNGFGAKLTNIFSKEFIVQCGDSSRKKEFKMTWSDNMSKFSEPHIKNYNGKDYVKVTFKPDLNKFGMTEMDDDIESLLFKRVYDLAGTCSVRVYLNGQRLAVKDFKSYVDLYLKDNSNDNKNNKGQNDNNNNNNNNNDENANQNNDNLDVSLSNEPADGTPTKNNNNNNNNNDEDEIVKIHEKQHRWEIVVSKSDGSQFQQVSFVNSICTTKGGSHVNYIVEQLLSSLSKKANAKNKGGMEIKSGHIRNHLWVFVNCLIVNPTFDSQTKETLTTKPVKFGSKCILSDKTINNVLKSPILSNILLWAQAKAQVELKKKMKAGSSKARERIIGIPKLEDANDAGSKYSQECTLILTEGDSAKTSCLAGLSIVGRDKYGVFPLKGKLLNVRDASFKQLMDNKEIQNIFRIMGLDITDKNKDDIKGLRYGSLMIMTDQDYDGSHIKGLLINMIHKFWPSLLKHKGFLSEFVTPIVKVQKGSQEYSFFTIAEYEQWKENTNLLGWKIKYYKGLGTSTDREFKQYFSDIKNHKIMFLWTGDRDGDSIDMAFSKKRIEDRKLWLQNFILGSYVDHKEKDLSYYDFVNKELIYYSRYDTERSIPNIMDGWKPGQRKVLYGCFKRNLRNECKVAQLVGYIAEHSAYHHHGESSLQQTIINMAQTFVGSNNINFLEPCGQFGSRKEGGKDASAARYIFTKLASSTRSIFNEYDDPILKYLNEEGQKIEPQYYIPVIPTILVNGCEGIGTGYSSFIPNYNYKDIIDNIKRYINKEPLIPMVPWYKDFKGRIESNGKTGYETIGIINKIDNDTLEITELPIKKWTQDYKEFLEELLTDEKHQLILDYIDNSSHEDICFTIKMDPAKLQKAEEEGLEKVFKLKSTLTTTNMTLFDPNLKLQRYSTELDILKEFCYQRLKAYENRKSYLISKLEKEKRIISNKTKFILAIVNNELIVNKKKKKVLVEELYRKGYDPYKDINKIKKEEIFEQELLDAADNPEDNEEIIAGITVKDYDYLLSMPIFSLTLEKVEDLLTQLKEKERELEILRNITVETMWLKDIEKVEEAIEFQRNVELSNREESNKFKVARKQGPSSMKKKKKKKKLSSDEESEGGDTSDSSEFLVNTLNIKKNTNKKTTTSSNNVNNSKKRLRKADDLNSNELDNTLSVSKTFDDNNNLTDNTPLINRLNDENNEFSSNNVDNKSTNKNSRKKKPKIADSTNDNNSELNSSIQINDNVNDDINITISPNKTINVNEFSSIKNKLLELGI

[10] = In vitro therapeutic index value is the ratio between IC50 values of [J] and [P]; type: cell-based; details: human, Jurkat cells; read-out: TI
[11] = target: DNA topoisomerase II (Homo sapiens) (UniProt P11388+Q02880); assay: Minimum inhibitory concentration required to completely inhibit topoisomerase II activity from jurkat human leukemia cells was determined using P4 DNA unknotting assay
Procedure, shortened: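 Enzyme is a partially purified topoisomerase II extract from midlog Jurkat cells, made by sonication in Tris pH 8/KCl/MgCl2/EGTA buffer with protease inhibitors, then PEG/KCl precipitation. Extract is diluted to a set P4 DNA unknotting activity. Proteinase K method scores unknotting and linearization of phage P4 DNA on 0.7% agarose gels stained with ethidium bromide. MIC is the concentration giving complete inhibition.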

IC50 [4] | SMILES | IC50 [1] | IC50 [2] | IC90 [3] | IC90 [5] | IC50 [6] | IC50 [7] | IC50 [8] | MIC [9] | selectivity ratio [10] | MIC [11]
– | C=C[C@H]1CN2CC[C@H]1C[C@H]2[C@H](O)c1ccnc2ccc(OC)cc12 [QUININE] | 48 nM | 100 nM | 300 nM | – | – | – | – | – | – | –
250 nM | CCN(CC)CCCC(C)Nc1ccnc2cc(Cl)ccc12 (stereo not given) [CHLOROQUINE] | – | – | – | – | – | – | – | – | – | –
– | OC(c1cc(C(F)(F)F)nc2c(C(F)(F)F)cccc12)C1CCCCN1 (stereo not given) [MEFLOQUINE] | 17 nM | – | – | 70 nM | – | – | – | – | – | –
– | CN(C)Cc1ccc(Nc2c3ccc(N)cc3nc3cc(N)ccc23)cc1 | 113 nM | 277 nM | – | – | > 20000 nM | 40 nM | 40 nM | 50 µM (≈ 17.9 µg/mL) | > 500 | 20 µM (≈ 7.15 µg/mL)
27 nM | COc1ccc2nc3cc(Cl)ccc3c(Nc3cc(CN4CCCC4)c(O)c(CN4CCCC4)c3)c2n1 [PYRONARIDINE] | 1 nM | 0.8 nM | – | – | 4000 nM | – | 2.7 nM | – | 1480 | –
